CHOP inh: blocks CHOP induction under ER stress; hit rate 3.8% among 220,000; AID 2732; CHO-K1 CHOP-promoter luciferase, tunicamycin-induced, 15-18 h; inhibition, % at 10 µM;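 active = compounds that reduced the stress-induced luciferase reporter signal by more than about 70% of percent inhibition, limit read from the data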
TLR9-MyD88 block: TLR9-MyD88 interaction inhibition; CHO BLA complementation TLR9-MyD88, CCF4 FRET ratio; inhibition, % at 4.98 µM; hit rate 0.21% among 340,000; AID 504734;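 active = inhibition above the mean over all tested compounds plus 3 SD, cut at about 21% in these data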
CHOP UPR activ: apoptotic UPR (CHOP) activation; activation, % at 10 µM; hit rate 0.34% among 330,000; AID 449763; CHO-CHOP luciferase reporter, luminescence; percent of tunicamycin response over DMSO baseline;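 active = at 10 µM dose, activation of 40% or more, normalized to positive control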
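Assay system: CHO cells with stable CHOP pathway luciferase reporter; Buffer or medium: F12 plus 10% serum; Times: 16-18 h cell attachment, then 6 h compound exposure, 37 °C; Signal: luciferase luminescence; Read-out basis: percent activation relative to tunicamycin control; Control set: tunicamycin high control, DMSO low control.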
UPR XBP1 act: adaptive UPR (XBP1) activation | CHO-XBP1 luciferase reporter, IRE1-XBP1 UPR activation, luminescence; percent of tunicamycin response, DMSO as zero | activation, % at 20 µM | hit rate 0.33% among 330,000 | AID 463104;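 active = versus positive control, 20 µM dose yields 30% or more activation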
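incubation = overnight seeding at 37 °C, 6 h compound treatment at 37 °C | assay system = CHO-XBP1 cells stably carrying IRE1-XBP1-driven luciferase reporter | input = 1000 cells per well | detection = luciferase luminescence | dosing = single point, 20 µM final compound, 1% DMSO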
TLR4 MyD88 comp: inhibitors of human TLR4-MyD88 binding. hit rate 0.18% among 200,000. HeLa CL3-4 TLR4/MyD88 BLA complementation, FRET ratio. inhibition, % at 8.4 µM. O00206+Q99836. AID 861; in the data active = inhibition above about 25%
Target sequence (O00206 whole entry, looked up): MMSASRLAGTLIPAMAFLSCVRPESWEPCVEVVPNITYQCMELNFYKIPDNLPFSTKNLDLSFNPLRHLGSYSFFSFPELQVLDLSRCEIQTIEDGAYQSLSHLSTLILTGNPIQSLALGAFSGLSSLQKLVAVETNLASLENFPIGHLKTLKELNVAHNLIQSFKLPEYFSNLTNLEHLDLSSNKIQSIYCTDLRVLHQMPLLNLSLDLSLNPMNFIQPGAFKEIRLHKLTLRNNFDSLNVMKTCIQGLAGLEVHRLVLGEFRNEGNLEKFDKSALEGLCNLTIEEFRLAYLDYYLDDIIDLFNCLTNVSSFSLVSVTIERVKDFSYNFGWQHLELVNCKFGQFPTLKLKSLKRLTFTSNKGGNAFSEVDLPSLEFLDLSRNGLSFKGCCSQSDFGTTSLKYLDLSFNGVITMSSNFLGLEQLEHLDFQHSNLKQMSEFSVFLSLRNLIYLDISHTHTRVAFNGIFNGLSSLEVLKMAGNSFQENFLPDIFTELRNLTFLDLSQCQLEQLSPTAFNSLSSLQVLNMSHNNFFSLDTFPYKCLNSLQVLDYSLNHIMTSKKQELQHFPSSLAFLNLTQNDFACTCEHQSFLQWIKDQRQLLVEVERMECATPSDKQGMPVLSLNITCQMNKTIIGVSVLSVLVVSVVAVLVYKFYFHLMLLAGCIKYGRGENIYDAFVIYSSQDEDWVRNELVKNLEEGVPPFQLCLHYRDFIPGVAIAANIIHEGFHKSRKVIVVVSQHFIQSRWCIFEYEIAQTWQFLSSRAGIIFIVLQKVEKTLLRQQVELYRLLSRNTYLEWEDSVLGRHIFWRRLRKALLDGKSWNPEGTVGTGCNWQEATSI
Target sequence (Q99836 whole entry, looked up): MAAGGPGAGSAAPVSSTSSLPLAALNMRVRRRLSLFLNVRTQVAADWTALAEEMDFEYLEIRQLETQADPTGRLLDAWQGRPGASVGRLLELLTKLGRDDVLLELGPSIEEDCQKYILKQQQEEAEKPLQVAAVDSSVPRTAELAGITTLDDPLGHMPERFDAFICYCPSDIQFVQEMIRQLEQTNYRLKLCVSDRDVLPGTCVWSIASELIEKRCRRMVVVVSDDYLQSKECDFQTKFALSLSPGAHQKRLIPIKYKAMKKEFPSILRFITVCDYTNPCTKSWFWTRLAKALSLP
NOD2 RIPK2 PPI: blocks binding of human NOD2 to RIPK2; O43353; CHO BLA complementation NOD2-RIPK2, CCF4 ratio; inhibition, % at 4.98 µM; hit rate 0.38% among 360,000; AID 624267; in the data active = inhibition above about 21%
Hits are given with their value. The sample as a whole holds a higher share of hits than the screen did.

For CC(=O)c1ccc(NC(=O)C(C)NCc2ccccc2Cl)cc1 (stereo not drawn) the results were CHOP inh inactive, TLR9-MyD88 block inactive, CHOP UPR activ inactive, UPR XBP1 act inactive, TLR4 MyD88 comp inactive and NOD2 RIPK2 PPI inactive.
For Cc1ccc(C(C(=O)NC2CCCC2)N2CCc3ccccc32)cc1 (stereo not drawn) the results were CHOP inh 79, TLR9-MyD88 block inactive, CHOP UPR activ inactive, UPR XBP1 act inactive, TLR4 MyD88 comp inactive and NOD2 RIPK2 PPI inactive.
For Cn1c2ccccc2c2cc(/C=N/NC(=O)c3ccc(O)cc3O)ccc21 the results were TLR9-MyD88 block inactive, CHOP UPR activ inactive, UPR XBP1 act inactive and NOD2 RIPK2 PPI inactive.
`CCC(C)C(Nc1ccc(C(=O)OC)cc1[N+](=O)[O-])C(=O)OC` (stereo not drawn) gave CHOP inh 89, TLR9-MyD88 block inactive, CHOP UPR activ inactive, UPR XBP1 act inactive, TLR4 MyD88 comp inactive and NOD2 RIPK2 PPI inactive.
COc1cc(/C=C(\C#N)C(N)=O)ccc1OS(=O)(=O)c1ccc(C)cc1 was read as CHOP inh inactive, TLR9-MyD88 block inactive, CHOP UPR activ inactive, UPR XBP1 act inactive, TLR4 MyD88 comp inactive and NOD2 RIPK2 PPI inactive.
CC(C)CC(=O)NC(=S)Nc1ccc(N2CCN(C(=O)c3cccs3)CC2)cc1 was read as CHOP inh 76, TLR9-MyD88 block inactive, CHOP UPR activ inactive, UPR XBP1 act inactive and NOD2 RIPK2 PPI inactive.
Cn1c(C(C#N)C(=O)Cc2cccc3ccccc23)nc2ccccc21 (stereo not drawn) was read as CHOP inh 75, TLR9-MyD88 block inactive, CHOP UPR activ inactive, UPR XBP1 act inactive, TLR4 MyD88 comp inactive and NOD2 RIPK2 PPI inactive.
Screening Cc1ccc(O)c(C(=O)CC(=O)c2ccccc2Cl)c1 returned CHOP inh 103, TLR9-MyD88 block inactive, CHOP UPR activ inactive, UPR XBP1 act inactive, TLR4 MyD88 comp inactive and NOD2 RIPK2 PPI inactive.
`O=C1c2ccccc2C(=O)c2c1cccc2N(CCO)CCO` gave TLR9-MyD88 block inactive, CHOP UPR activ inactive, UPR XBP1 act inactive and NOD2 RIPK2 PPI inactive.
CCN=C1SC(CC(=O)Nc2ccc(C(F)(F)F)cc2)C(=O)N1CC (stereo not drawn) was read as CHOP inh 82, TLR9-MyD88 block inactive, CHOP UPR activ inactive, UPR XBP1 act inactive, TLR4 MyD88 comp inactive and NOD2 RIPK2 PPI inactive.
Screening CCCCc1ccc(-n2c(Cc3cccs3)n[nH]c2=S)cc1 returned CHOP inh 77, TLR9-MyD88 block inactive, CHOP UPR activ inactive, UPR XBP1 act inactive, TLR4 MyD88 comp inactive and NOD2 RIPK2 PPI inactive.
Clc1nnc(N/N=C/c2ccccc2)c2ccccc12 was read as CHOP inh 75, TLR9-MyD88 block inactive, CHOP UPR activ inactive, UPR XBP1 act inactive, TLR4 MyD88 comp inactive and NOD2 RIPK2 PPI inactive.
O=C(CSc1nnnn1-c1cccc2ccccc12)Nc1ccc(N2CCOCC2)c(Cl)c1 was read as CHOP inh 71.0, TLR9-MyD88 block inactive, CHOP UPR activ inactive, UPR XBP1 act inactive, TLR4 MyD88 comp inactive and NOD2 RIPK2 PPI inactive.
CC(=O)c1sc(NC(=O)CCc2ccccc2)nc1C was read as TLR9-MyD88 block inactive and NOD2 RIPK2 PPI inactive.
`O=C(NC1CCCCC1)C(c1ccc(F)cc1)N(Cc1ccco1)C(=O)Cn1nnc2ccccc21` (stereo not drawn) gave CHOP inh 74, TLR9-MyD88 block inactive, CHOP UPR activ inactive, UPR XBP1 act inactive, TLR4 MyD88 comp inactive and NOD2 RIPK2 PPI inactive.
Screening COc1cc(CNCCc2ccc(S(N)(=O)=O)cc2)ccc1OCc1ccc(Cl)cc1 returned CHOP inh inactive, TLR9-MyD88 block inactive, CHOP UPR activ inactive, UPR XBP1 act inactive, TLR4 MyD88 comp inactive and NOD2 RIPK2 PPI inactive.
For Cn1cncc1C(=O)c1ccccc1 the results were CHOP inh inactive, TLR9-MyD88 block inactive, CHOP UPR activ inactive, UPR XBP1 act inactive and NOD2 RIPK2 PPI inactive.
Screening CC(C)CNC(=O)[C@H](Cc1ccccc1)NC(=O)c1cccs1 returned TLR9-MyD88 block inactive, CHOP UPR activ inactive, UPR XBP1 act inactive and NOD2 RIPK2 PPI inactive.
`COc1ccc(-c2[nH]nc3nc(N4CCN(C(=O)c5ccoc5)CC4)cc(C(F)(F)F)c23)cc1` gave TLR9-MyD88 block inactive and NOD2 RIPK2 PPI inactive.
`Cc1cccc(-c2nnc(NC(=O)c3ccc(Cl)cc3)o2)c1` gave CHOP inh 79, TLR9-MyD88 block inactive, CHOP UPR activ inactive, UPR XBP1 act inactive, TLR4 MyD88 comp inactive and NOD2 RIPK2 PPI inactive.
For O=c1[nH]c2cc3c(cc2cc1CN(CCc1ccccc1)Cc1nnnn1CC1CCCO1)OCO3 (stereo not drawn) the results were CHOP inh inactive, TLR9-MyD88 block inactive, CHOP UPR activ inactive, UPR XBP1 act inactive, TLR4 MyD88 comp inactive and NOD2 RIPK2 PPI inactive.
CC(C)N(Cc1ccccc1)C(=O)COC(=O)c1cnc(Cl)c(Cl)c1 was read as TLR9-MyD88 block inactive, CHOP UPR activ inactive, UPR XBP1 act inactive and NOD2 RIPK2 PPI inactive.
Screening CCOC(=O)c1c(S(=O)(=O)NCC(=O)NCc2cccc(C)c2)c(C)n(C)c1C returned TLR9-MyD88 block inactive, CHOP UPR activ inactive, UPR XBP1 act inactive and NOD2 RIPK2 PPI inactive.
For Cc1ccc(C2=Nc3ccccc3N=C(C(Cl)Cl)C2)cc1 the results were CHOP inh 84, TLR9-MyD88 block inactive, CHOP UPR activ inactive, UPR XBP1 act inactive, TLR4 MyD88 comp inactive and NOD2 RIPK2 PPI inactive.
For O=C(CCCCl)NC(=S)Nc1cc(C(F)(F)F)ccc1N1CCOCC1 the results were CHOP inh 81.3, TLR9-MyD88 block inactive, CHOP UPR activ inactive, UPR XBP1 act inactive, TLR4 MyD88 comp inactive and NOD2 RIPK2 PPI inactive.
CC/C(=C\C1CCCCC1)C(NP(=O)(c1ccccc1)c1ccccc1)c1ccccc1 (stereo not drawn) was read as CHOP inh 86, TLR9-MyD88 block inactive, CHOP UPR activ inactive, UPR XBP1 act inactive, TLR4 MyD88 comp inactive and NOD2 RIPK2 PPI inactive.
Screening CCOC(=O)N1CCN(S(=O)(=O)c2cc(OCC(=O)NC3CCCCC3)c(C)cc2Cl)CC1 returned CHOP inh 75, TLR9-MyD88 block inactive, CHOP UPR activ inactive, UPR XBP1 act inactive, TLR4 MyD88 comp inactive and NOD2 RIPK2 PPI inactive.
`CCOC(=O)Cn1c(COc2ccccc2OC)[n+](C)c2ccccc21` gave CHOP UPR activ inactive, UPR XBP1 act inactive and NOD2 RIPK2 PPI inactive.
Cc1ccc(/C=N/N2CCN(Cc3cccc4ccccc34)CC2)o1 was read as CHOP inh 72, TLR9-MyD88 block inactive, CHOP UPR activ inactive, UPR XBP1 act inactive, TLR4 MyD88 comp inactive and NOD2 RIPK2 PPI inactive.
CC(=O)C1=C(C)NC(SCC(=O)Nc2nc3ccccc3s2)=C(C#N)C1c1ccc(Cl)cc1 (stereo not drawn) was read as CHOP inh 85, TLR9-MyD88 block inactive, CHOP UPR activ inactive, UPR XBP1 act inactive, TLR4 MyD88 comp inactive and NOD2 RIPK2 PPI inactive.
